According to ChEMBL document CHEMBL2021884, “Azaindenoisoquinolines as topoisomerase I inhibitors and potential anticancer agents: a systematic study of structure-activity relationships” (2012):
Active and inactive are the calls of the source. No cut-off for these calls is given here.

Assays:
HCT-116 [1] = assay: Growth inhibition of human HCT116 cells after 48 hrs by sulforhodamine B assay; format: functional; details: HCT-116, 48 h
In short: (§1)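 NCI 60-cell-line screen: cells exposed 48 h to five 10-fold dilutions starting at 100 μM (range 10−4 to 10−8 M), then stained with sulforhodamine B. Optical densities relative to control plotted against log concentration. GI50 interpolated between points above and below 50% growth. Single determinations.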

HOP-62 [2] = assay: Growth inhibition of human HOP62 cells after 48 hrs by sulforhodamine B assay; format: functional; details: HOP-62, 48 h; in short: as §1
SN12C [3] = assay: Growth inhibition of human SN12C cells after 48 hrs by sulforhodamine B assay; format: functional; in short: as §1
UACC-62 [4] = assay: Growth inhibition of human UACC62 cells after 48 hrs by sulforhodamine B assay; format: functional; details: UACC-62, 48 h; in short: as §1
SF-539 [5] = assay: Growth inhibition of human SF539 cells after 48 hrs by sulforhodamine B assay; format: functional; details: SF-539, 48 h; in short: as §1
[6] = target: T1, DNA topoisomerase 1 (Homo sapiens) (UniProt P11387); assay: Inhibition of human recombinant topoisomerase 1-mediated DNA cleavage using [32P]-3'-end-labeled 117-bp DNA fragment as substrate at 0.1 to 100 uM after 20 mins by SDS-PAGE analysis
T1 sequence (whole entry): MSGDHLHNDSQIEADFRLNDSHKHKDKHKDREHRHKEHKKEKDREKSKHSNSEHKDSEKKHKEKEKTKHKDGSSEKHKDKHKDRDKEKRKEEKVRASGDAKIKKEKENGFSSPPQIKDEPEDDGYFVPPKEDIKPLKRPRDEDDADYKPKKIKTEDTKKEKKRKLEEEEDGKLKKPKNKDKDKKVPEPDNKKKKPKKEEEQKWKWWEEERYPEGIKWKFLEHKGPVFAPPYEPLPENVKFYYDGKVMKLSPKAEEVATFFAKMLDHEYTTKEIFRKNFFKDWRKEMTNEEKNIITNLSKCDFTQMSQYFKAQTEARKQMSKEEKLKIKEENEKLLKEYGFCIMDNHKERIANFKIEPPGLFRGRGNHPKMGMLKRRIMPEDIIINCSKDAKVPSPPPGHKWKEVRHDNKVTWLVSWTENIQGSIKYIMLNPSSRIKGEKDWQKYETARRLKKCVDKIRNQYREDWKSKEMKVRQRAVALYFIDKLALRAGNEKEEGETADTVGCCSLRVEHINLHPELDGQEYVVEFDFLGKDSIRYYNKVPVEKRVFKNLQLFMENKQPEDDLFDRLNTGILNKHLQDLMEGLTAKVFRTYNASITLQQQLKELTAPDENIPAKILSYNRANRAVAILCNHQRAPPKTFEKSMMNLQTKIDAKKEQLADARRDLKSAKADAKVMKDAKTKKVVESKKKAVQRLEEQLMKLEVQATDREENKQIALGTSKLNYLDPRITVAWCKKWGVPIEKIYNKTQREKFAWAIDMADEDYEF
In short: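 Human Top1 expressed in baculovirus and purified. Substrate is a 117-bp oligonucleotide carrying the pBluescript SK(−) cleavage sites, 3′-end-labeled by Klenow fill-in with [α-32P]dGTP. Compound at 0.1, 1, 10, 100 μM; reaction stopped with 0.5% SDS (final) plus formamide loading dye.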

OVCAR-3 [7] = assay: Growth inhibition of human OVCAR3 cells after 48 hrs by sulforhodamine B assay; format: functional; details: OVCAR-3, 48 h; in short: as §1
MCF7 [8] = assay: Growth inhibition of human MCF7 cells after 48 hrs by sulforhodamine B assay; format: functional; details: MCF7, 48 h; in short: as §1
DU-145 [9] = assay: Growth inhibition of human DU145 cells after 48 hrs by sulforhodamine B assay; format: functional; details: DU-145, 48 h; in short: as §1
OVCAR-3 [10] = assay: Growth inhibition of human OVCAR3 cells at 10 uM after 48 hrs by sulforhodamine B assay; format: functional, cell-based
In short: (§2)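 NCI screen single-concentration test at 10 μM, 48 h exposure, sulforhodamine B staining. Optical density read relative to untreated control. Used as initial testing to decide whether multi-dose GI50 testing was warranted.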

UACC-62 [11] = assay: Growth inhibition of human UACC62 cells at 10 uM after 48 hrs by sulforhodamine B assay; format: functional, cell-based; in short: as §2
SN12C [12] = assay: Growth inhibition of human SN12C cells at 10 uM after 48 hrs by sulforhodamine B assay; format: functional, cell-based; in short: as §2
HCT-116 [13] = assay: Growth inhibition of human HCT116 cells at 10 uM after 48 hrs by sulforhodamine B assay; format: functional, cell-based; in short: as §2
HOP-62 [14] = assay: Growth inhibition of human HOP62 cells at 10 uM after 48 hrs by sulforhodamine B assay; format: functional, cell-based; in short: as §2
SF-539 [15] = assay: Growth inhibition of human SF539 cells at 10 uM after 48 hrs by sulforhodamine B assay; format: functional, cell-based; in short: as §2
DU-145 [16] = assay: Growth inhibition of human DU145 cells at 10 uM after 48 hrs by sulforhodamine B assay; format: functional, cell-based; in short: as §2
MCF7 [17] = assay: Growth inhibition of human MCF7 cells at 10 uM after 48 hrs by sulforhodamine B assay; format: functional, cell-based; in short: as §2

Compound	GI50 (HCT-116 [1])	GI50 (HOP-62 [2])	GI50 (SN12C [3])	GI50 (UACC-62 [4])	GI50 (SF-539 [5])	inhibition [6]	GI50 (OVCAR-3 [7])	GI50 (MCF7 [8])	GI50 (DU-145 [9])	growth inhibition (GI) (OVCAR-3 [10])	growth inhibition (GI) (UACC-62 [11])	growth inhibition (GI) (SN12C [12])	growth inhibition (GI) (HCT-116 [13])	growth inhibition (GI) (HOP-62 [14])	growth inhibition (GI) (SF-539 [15])	growth inhibition (GI) (DU-145 [16])	growth inhibition (GI) (MCF7 [17])
COc1cc2c3c(n(CCCN(C)C)c(=O)c2cc1OC)-c1ccncc1C3=O	620 nM	6500 nM	8500 nM	> 100000 nM	12000 nM	Active	7400 nM	3900 nM	2900 nM	–	–	–	–	–	–	–	–
COc1cc2c3c(n(CCCN(C)C)c(=O)c2cc1OC)-c1ncccc1C3=O	1600 nM	3400 nM	3200 nM	13000 nM	4100 nM	Active	3600 nM	440 nM	1700 nM	–	–	–	–	–	–	–	–
COc1ccc2c(n1)C(=O)c1c-2n(CCCN(C)C)c(=O)c2cc(OC)c(OC)cc12	–	–	–	–	–	Active	–	–	–	Active	Active	Active	Active	Active	Active	Active	Active
COc1cnc2c(c1)C(=O)c1c-2n(CCCN2CCOCC2)c(=O)c2ccccc12	2500 nM	4100 nM	2600 nM	1700 nM	3500 nM	Active	6300 nM	600 nM	3600 nM	–	–	–	–	–	–	–	–
COc1cnc2c(c1)C(=O)c1c-2n(CCCN(C)C)c(=O)c2cc([N+](=O)[O-])ccc12	74 nM	54 nM	57 nM	52 nM	78 nM	Active	140 nM	24 nM	51 nM	–	–	–	–	–	–	–	–
COc1cc2c3c(n(CCCN4CCOCC4)c(=O)c2cc1OC)-c1ncccc1C3=O	220 nM	300 nM	520 nM	100 nM	–	Active	370 nM	52 nM	310 nM	–	–	–	–	–	–	–	–
COc1cc2c3c(n(CCCN4CCOCC4)c(=O)c2cc1OC)-c1cnccc1C3=O	2500 nM	6500 nM	16000 nM	48000 nM	40000 nM	Active	24000 nM	4100 nM	24000 nM	–	–	–	–	–	–	–	–
COc1cc2c3c(n(CCCN(C)C)c(=O)c2cc1OC)-c1cnccc1C3=O	–	–	–	–	–	Active	–	–	–	Active	Active	Active	–	Active	Active	Active	Active
COc1cnc2c(c1)C(=O)c1c-2n(CCCN2CCOCC2)c(=O)c2cc(OC)c(OC)cc12	330 nM	240 nM	340 nM	220 nM	270 nM	Active	310 nM	100 nM	340 nM	–	–	–	–	–	–	–	–
COc1cc2c3c(n(CCCN(C)C)c(=O)c2cc1OC)-c1cccnc1C3=O	–	–	–	–	–	Active	–	–	–	Active	Active	Active	Active	Active	Active	Active	Active
COc1ccc2c(n1)C(=O)c1c-2n(CCCN2CCOCC2)c(=O)c2cc(OC)c(OC)cc12	–	–	–	–	–	Active	–	–	–	Active	–	Active	Active	Active	Active	Active	Active
COc1cnc2c(c1)C(=O)c1c-2n(CCCN(C)C)c(=O)c2cc(OC)c(OC)cc12	1500 nM	920 nM	3600 nM	3900 nM	1100 nM	Active	2900 nM	130 nM	880 nM	–	–	–	–	–	–	–	–
CC[C@@]1(O)C(=O)OCc2c1cc1n(c2=O)Cc2cc3ccccc3nc2-1 [CAMPTOTHECIN]	–	–	–	–	–	–	–	13 nM	–	–	–	–	–	–	–	–	–
COc1cc2c3c(n(CCCN4CCOCC4)c(=O)c2cc1OC)-c1ccncc1C3=O	390 nM	5000 nM	5900 nM	85000 nM	> 100000 nM	Active	12000 nM	1900 nM	7600 nM	–	–	–	–	–	–	–	–
COc1cnc2c(c1)C(=O)c1c-2n(CCCN2CCOCC2)c(=O)c2cc([N+](=O)[O-])ccc12	50 nM	51 nM	43 nM	40 nM	35 nM	Active	110 nM	20 nM	40 nM	–	–	–	–	–	–	–	–
COc1cnc2c(c1)C(=O)c1c-2n(CCCN(C)C)c(=O)c2ccccc12	340 nM	300 nM	260 nM	540 nM	570 nM	Active	940 nM	210 nM	300 nM	–	–	–	–	–	–	–	–
